# Measured values taken from PMC6982609 (Nature chemical biology, 2019).
# Columns and labels:
# [1] = tested on: TNBC cells; assay: Growth inhibition of TNBC cells by EZH2 inhibitors; assay type: cell-based
# [2] = tested on: EZH2; details: read-out: IC50 for EZH2; cited from earlier work
# [3] = tested on: MDA-MB-231 cells; assay: Live-cell imaging proliferation/cell death assay with ER-stress inducer; assay type: cell-based
# Method in brief: (§1)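 Cells (1 to 3 × 10^3 per well) were seeded in 96-well plates in duplicate and dosed at the indicated concentrations. Plates were imaged in an IncuCyte live-cell system inside a 37 °C, 5% CO2 incubator. Confluence was derived from phase-contrast images. For cell death, medium contained 1.5 μM DRAQ7, and red-fluorescent dead-cell counts were recorded by automated fluorescence microscopy.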
# [4] = tested on: MDA-MB-468 cells; assay: as above; assay type: cell-based
# Method in brief: as §1
compound,measurement,setting,value
"COc1cc(C)[nH]c(=O)c1CNC(=O)c1c(C)n([C@H](C)C2CCN(CC(F)(F)F)CC2)c2ccccc12 [CPI-1205, (R)-N-((4-methoxy-6-methyl-2-oxo-1,2-dihydropyridin-3-yl)methyl)-2-methyl-1-(1-(1-(2,2,2-trifluoroethyl)piperidin-4-yl)ethyl)-1H-indole-3-carboxamide]",growth inhibition and apoptosis induction in TNBC cells,[1],failed to inhibit growth
CC[C@H](C)n1cc(C)c2c(C(=O)NCc3c(C)cc(C)[nH]c3=O)cc(-c3ccc(N4CCNCC4)nc3)cc21 [GSK126],growth inhibition and apoptosis induction in TNBC cells,[1],failed to inhibit growth
CCCc1cc(C)[nH]c(=O)c1CNC(=O)c1cc(-c2ccc(N3CCN(C(=O)CCOCCOCCOCCOCCOCCOCCOCCOCCOCCOCCOCCOCCNC(=O)CCCC[C@@H]4SC[C@@H]5NC(=O)N[C@@H]54)CC3)nc2)cc2c1cnn2C(C)C [UNC2399],IC50,[2],17 nM
tunicamycin,induction of cell death,[3],not in MDA-MB-231 cells
same,induction of cell death,[4],effectively induced cell death
